In ChEMBL document CHEMBL1139831, “The influence of modifications in imide fragment structure on 5-HT(1A) and 5-HT(7) receptor affinity and in vivo pharmacological properties of some new 1-(m-trifluoromethylphenyl)piperazines” (Bioorg Med Chem, 2007):

What was measured:
[1] = species on record: Mus musculus; conditions: Swiss Albino, 20 mg/kg
[2] = target: D(2) dopamine receptor (Rattus norvegicus, UniProt P61169); experiment: Displacement of [3H]spiperone from dopamine D2 receptor in rat striatal membranes; type: cell membranes, Membrane
Summary of the method: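 Competition binding on rat striatal membranes using [3H]-spiperone, butaclamol for nonspecific binding; filtration through GF/B filters and scintillation counting. Run at two compound concentrations, each in triplicate, and affinity expressed as estimated Ki.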

[3] = target: 5-hydroxytryptamine receptor 7 (Homo sapiens, UniProt P34969); experiment: Displacement of [3H]5-CT from human 5HT7 expressed in HEK293 cells; type: cell-based
Summary of the method: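 HEK293 cells stably transfected with human 5-HT7(b) cDNA; membranes (10 µg protein) incubated 1 h at 37 °C in 50 mM Tris-HCl pH 7.4 with 4 mM MgCl2, 0.1 mM pargyline, 0.1% ascorbic acid, 0.5 nM [3H]-5-CT and 7–9 test concentrations in triplicate; 10 µM 5-HT defines nonspecific binding. GF/B filtration, scintillation counting; Ki via Cheng-Prusoff from ≥3 experiments.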

[4] = Displacement of [3H]prazosin from adrenergic alpha1 receptor in rat cortical membranes; type: cell membranes, Membrane
Summary of the method: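 Rat cortical membranes with [3H]-prazosin; phentolamine defines nonspecific binding. 7–9 drug concentrations in triplicate, at least three separate experiments; stopped by GF/B filtration with three ice-cold buffer washes, bound radioactivity by liquid scintillation counting; Ki from non-linear regression and Cheng-Prusoff equation.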

[5] = species on record: Mus musculus; conditions: Swiss Albino, 10 mg/kg
[6] = species on record: Mus musculus; conditions: Swiss Albino, 20 mg/kg; remark: listed apart in the source
[7] = system: Rattus norvegicus; experiment: Effect on 8-OH-DPAT-induced lower lip retraction in Wistar rat at 10 mg/kg; type: functional
[8] = species on record: Mus musculus; conditions: Swiss Albino, 10 mg/kg; remark: listed apart in the source
[9] = system: Rattus norvegicus; experiment: Effect on 8-OH-DPAT-induced lower lip retraction in Wistar rat at 5 mg/kg; type: functional
[10] = species on record: Mus musculus; conditions: Swiss Albino, 10 mg/kg; remark: listed apart in the source
[11] = species on record: Mus musculus; conditions: Swiss Albino, 20 mg/kg; remark: listed apart in the source
[12] = system: Rattus norvegicus; experiment: Effect on lower lip retraction in Wistar rat at 2.5 mg/kg; type: functional
Summary of the method: (§1)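 Male Wistar rats (290–310 g) dosed ip in 1% Tween 80 (2 ml/kg), caged singly; lower lip retraction scored 15, 30 and 45 min after dosing as 0 (incisors not visible), 0.5 (partly) or 1 (completely visible), totals up to 3 per rat. n = 6 per group; one-way ANOVA followed by Dunnett's test.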

[13] = system: Rattus norvegicus; experiment: Effect on 8-OH-DPAT-induced lower lip retraction in Wistar rat at 2.5 mg/kg; type: functional
[14] = species on record: Mus musculus; conditions: Swiss Albino, 10 mg/kg; remark: listed apart in the source
[15] = species on record: Mus musculus; conditions: Swiss Albino, 20 mg/kg; remark: listed apart in the source
[16] = system: Rattus norvegicus; experiment: Effect on lower lip retraction in Wistar rat at 5 mg/kg; type: functional
Summary of the method: as §1

[17] = species on record: Mus musculus; conditions: Swiss Albino, 20 mg/kg; remark: listed apart in the source
[18] = system: Rattus norvegicus; experiment: Effect on lower lip retraction in Wistar rat at 10 mg/kg; type: functional
Summary of the method: as §1

[19] = species on record: Mus musculus; conditions: Swiss Albino, 10 mg/kg; remark: listed apart in the source
[20] = target: T1, 5-hydroxytryptamine receptor 1A (Rattus norvegicus, UniProt P19327); experiment: Displacement of [3H]8-OH-DPAT from 5HT1A in rat hippocampal membranes; type: cell membranes, Hippocampus, Membrane
T1 sequence (P19327 whole entry): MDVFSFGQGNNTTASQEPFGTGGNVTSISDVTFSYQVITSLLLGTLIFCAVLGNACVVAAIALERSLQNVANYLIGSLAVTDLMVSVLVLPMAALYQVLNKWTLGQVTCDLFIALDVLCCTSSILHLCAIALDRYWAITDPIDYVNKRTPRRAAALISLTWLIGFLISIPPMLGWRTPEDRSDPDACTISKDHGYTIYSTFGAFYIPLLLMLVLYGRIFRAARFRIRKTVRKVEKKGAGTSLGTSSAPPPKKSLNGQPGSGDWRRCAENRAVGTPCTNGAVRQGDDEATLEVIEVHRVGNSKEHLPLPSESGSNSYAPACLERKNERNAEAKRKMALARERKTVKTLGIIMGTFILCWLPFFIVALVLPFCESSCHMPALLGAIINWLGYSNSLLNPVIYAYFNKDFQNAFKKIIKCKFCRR
Summary of the method: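 Rat hippocampal membranes, [3H]-8-OH-DPAT as radioligand, 5-HT defining nonspecific binding. 7–9 drug concentrations run in triplicate, at least three separate experiments. Filtration through GF/B filters with three ice-cold buffer washes, scintillation counting. Ki from non-linear regression of binding isotherms via Cheng-Prusoff equation.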

[21] = system: Mus musculus; experiment: Antidepressant activity in Swiss Albino mouse assessed as immobility time during final 4 mins of 6 mins session at 5 mg/kg administered 30 mins before the test by forced-swimming test; type: functional
Summary of the method: (§2)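 Male Albino Swiss mice (24–28 g), compound given ip in 1% aqueous Tween 80 (10 ml/kg), 30 min before test. Mouse placed singly in glass cylinder (25 cm high, 10 cm diameter) holding 6 cm water at 23–25 °C for 6 min; immobility (floating, only small head-keeping movements) timed over last 4 min. n = 9-10 per group; one-way ANOVA then Dunnett's test.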

[22] = system: Mus musculus; experiment: Anxiolytic activity in Swiss Albino mouse assessed as number of punished crossings for 60 secs at 10 mg/kg administered 30 mins before the test by four-plate test; type: functional
Summary of the method: (§3)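 Male Albino Swiss mice (24–28 g), compound suspended in 1% aqueous Tween 80, given ip (10 ml/kg). Mouse placed in box with four metal floor plates, 15 s exploration, then floor electrified (120 V, 0.5 s) at each plate-to-plate crossing, no new shock for 3 s. Punished crossings counted over 60 s. n = 9-10/group; one-way ANOVA then Dunnett's test.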

[23] = system: Mus musculus; experiment: Anxiolytic activity in Swiss Albino mouse assessed as number of punished crossings for 60 secs at 2.5 mg/kg administered 30 mins before the test by four-plate test; type: functional
Summary of the method: as §3

[24] = system: Mus musculus; experiment: Effect on locomotor activity in Swiss Albino mouse assessed as number of crossings in 30 mins at 5 mg/kg administered 30 mins before the test; type: functional
Summary of the method: (§4)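 Male Albino Swiss mice given compound ip (1% Tween 80, 10 ml/kg) 30 min before placement singly in plastic cages in a multichannel photobeam activity monitor; ambulation crossings counted over the first 6 min and over a 30 min session. n = 9-10 per group; ANOVA then Dunnett's test.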

[25] = system: Mus musculus; experiment: Effect on locomotor activity in Swiss Albino mouse assessed as number of crossings in 6 mins at 10 mg/kg administered 30 mins before the test; type: functional
Summary of the method: (§5)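 Male Albino Swiss mice (24–28 g) given compound ip (suspension in 1% aqueous Tween 80, 10 ml/kg). Animals housed singly in plastic cages in a multichannel photobeam activity monitor. Ambulation crossings counted over first 6 min and over 30-min session. n = 9-10/group; one-way ANOVA then Dunnett's test.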

[26] = system: Mus musculus; experiment: Anxiolytic activity in Swiss Albino mouse assessed as number of punished crossings for 60 secs at 5 mg/kg administered 30 mins before the test by four-plate test; type: functional
Summary of the method: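 Male Albino Swiss mice dosed ip (1% aqueous Tween 80, 10 ml/kg) 30 min beforehand. Opaque box floored with four metal plates; 15 s free exploration, then each plate-to-plate crossing triggers a 0.5 s, 120 V floor shock, with no new shock for 3 s if running continues. Punished crossings counted over 60 s; n = 9-10, ANOVA plus Dunnett's test.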

[27] = system: Mus musculus; experiment: Effect on locomotor activity in Swiss Albino mouse assessed as number of crossings in 6 mins at 5 mg/kg administered 30 mins before the test; type: functional
Summary of the method: as §5

[28] = system: Mus musculus; experiment: Effect on locomotor activity in Swiss Albino mouse assessed as number of crossings in 30 mins at 10 mg/kg administered 30 mins before the test; type: functional
Summary of the method: as §4

[29] = system: Mus musculus; experiment: Antidepressant activity in Swiss Albino mouse assessed as immobility time during final 4 mins of 6 mins session at 10 mg/kg administered 30 mins before the test by forced-swimming test; type: functional
Summary of the method: as §2

[30] = system: Rattus norvegicus; experiment: Effect on lower lip retraction in Wistar rat at 20 mg/kg; type: functional
Summary of the method: as §1

[31] = system: Rattus norvegicus; experiment: Effect on 8-OH-DPAT-induced lower lip retraction in Wistar rat at 20 mg/kg; type: functional
[32] = system: Rattus norvegicus; experiment: Effect on 8-OH-DPAT-induced lower lip retraction in Wistar rat at 0.1 mg/kg; type: functional
[33] = system: Rattus norvegicus; experiment: Effect on lower lip retraction in Wistar rat at 0.1 mg/kg; type: functional
Summary of the method: as §1

Chain of 5-hydroxytryptamine receptor 7 (P34969 whole entry): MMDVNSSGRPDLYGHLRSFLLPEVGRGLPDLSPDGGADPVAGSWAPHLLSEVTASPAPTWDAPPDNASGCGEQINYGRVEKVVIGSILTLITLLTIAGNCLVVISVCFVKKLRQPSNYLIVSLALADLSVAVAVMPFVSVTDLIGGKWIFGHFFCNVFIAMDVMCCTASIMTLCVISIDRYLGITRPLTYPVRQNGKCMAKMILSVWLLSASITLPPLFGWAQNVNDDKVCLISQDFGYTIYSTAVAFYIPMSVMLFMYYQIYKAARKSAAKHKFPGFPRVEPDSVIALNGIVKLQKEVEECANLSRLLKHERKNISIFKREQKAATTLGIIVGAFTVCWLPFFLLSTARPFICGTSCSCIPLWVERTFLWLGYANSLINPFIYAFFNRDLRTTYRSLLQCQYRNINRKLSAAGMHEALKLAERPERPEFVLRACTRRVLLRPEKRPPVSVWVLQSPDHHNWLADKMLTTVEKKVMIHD
Chain of D(2) dopamine receptor (P61169 whole entry): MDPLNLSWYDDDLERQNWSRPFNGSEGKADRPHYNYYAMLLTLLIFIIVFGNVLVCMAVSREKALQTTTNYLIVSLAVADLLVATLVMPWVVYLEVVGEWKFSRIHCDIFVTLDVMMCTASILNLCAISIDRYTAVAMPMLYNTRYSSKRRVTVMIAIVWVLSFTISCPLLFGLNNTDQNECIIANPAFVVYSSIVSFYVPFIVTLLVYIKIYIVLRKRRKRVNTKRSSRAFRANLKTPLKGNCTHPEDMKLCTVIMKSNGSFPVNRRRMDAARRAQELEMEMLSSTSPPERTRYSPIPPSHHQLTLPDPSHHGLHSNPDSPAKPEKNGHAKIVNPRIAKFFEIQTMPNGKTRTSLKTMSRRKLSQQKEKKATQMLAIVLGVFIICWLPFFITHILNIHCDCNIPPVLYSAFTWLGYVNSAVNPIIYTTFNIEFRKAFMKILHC

Ki [2] [µM] | Ki [3] [µM] | Ki [4] [µM] | Ki [20] [µM] | SMILES | deltaT [1] [°C] | deltaT [5] [°C] | deltaT [6] [°C] | Activity [7] | deltaT [8] [°C] | deltaT [10] [°C] | deltaT [11] [°C] | deltaT [14] [°C] | deltaT [15] [°C] | deltaT [17] [°C] | Activity [18] | deltaT [19] [°C] | also measured
> 5 | 0.134 | 0.03 | 0.0059 | O=C1C2=C(CCCC2)C(=O)N1CCCCN1CCN(c2cccc(C(F)(F)F)c2)CC1 | -0.6 | 0.2 | -1.1 | 1.1 | -0.2 | 0 | -1.3 | 0 | -1.3 | -1.8 | 2.2 | 0 | Activity [9]: 1.5; Activity [12]: 1.9; Activity [13]: 2.3; Activity [16]: 2.2
2.72 | 0.031 | 0.073 | 0.034 | O=C1C2CC=CCC2C(=O)N1CCCCN1CCN(c2cccc(C(F)(F)F)c2)CC1 (cis isomer) | -1.2 | -0.3 | -1.5 | 1.9 | -0.6 | -0.6 | -1.6 | -0.9 | -1.3 | -1.5 | 1.4 | -0.2 | Activity [30]: 1.8; Activity [31]: 0.5
 |  |  |  | COc1ccccc1N1CCN(CCN(C(=O)C2CCCCC2)c2ccccn2)CC1 [WAY-100,635] |  |  |  |  |  |  |  |  |  |  |  |  | Activity [32]: 0.2; Activity [33]: 0

SMILES | Ki [2] [µM] | Ki [3] [µM] | Ki [4] [µM] | Ki [20] [µM] | deltaT [1] [°C] | deltaT [5] [°C] | deltaT [6] [°C] | Activity [7] | deltaT [8] [°C] | deltaT [10] [°C] | deltaT [11] [°C] | deltaT [14] [°C] | deltaT [15] [°C] | deltaT [17] [°C] | Activity [18] | deltaT [19] [°C] | also measured
CC1(C)CC(=O)N(CCCCN2CCN(c3cccc(C(F)(F)F)c3)CC2)C(=O)C1 |  | 0.046 | 0.127 |  |  |  |  |  |  |  |  |  |  |  |  |  | Activity [21]: 157.7 s; Activity [22]: 7.6; Activity [23]: 5.3; Activity [24]: 730.8; Activity [25]: 23; Activity [26]: 6.9; Activity [27]: 121.7; Activity [28]: 265.1; Activity [29]: 112.1 s
